# Test results taken from ChEMBL document CHEMBL1150371, “Design and synthesis of benzenesulfonanilides active against methicillin-resistant Staphylococcus aureus and vancomycin-resistant Enterococcus” (Bioorg Med Chem, 2008).
# Calls of active or inactive are those of the source. The rule behind the calls is not given here.
# Tests used:
# [1] = test system: Staphylococcus aureus; test: Antimicrobial activity against methicillin-resistant Staphylococcus aureus at […] by disk diffusion method; assay type: functional
# In short: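 Overnight nutrient-broth culture (35 °C, 12–18 h) of MRSA OM584 spread on Mueller-Hinton agar; 8-mm paper discs given 10 µL of 20 mM compound in DMSO; plates incubated at 37 °C about 20 h; inhibition zones measured and scored: −, ± (0–1 mm), +1 (1–15 mm), +2 (15–20 mm), +3 (>20 mm).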
# [2] = test system: Staphylococcus aureus; test: Antimicrobial activity against methicillin-resistant Staphylococcus aureus OM584 by microdilution method; assay type: functional
# In short: (§1)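 Broth microdilution MIC per Japan Society of Chemotherapy standard method. Cultures grown in sensitivity test broth at 37 °C to OD620 0.1, inoculum ≈10^5 CFU/mL. Twofold dilutions from DMSO stock, 500 to 0.2 µg/mL; 20 h, 37 °C, humid. MIC = lowest concentration clearly inhibiting growth by visual inspection; vancomycin standard; media, DMSO and water controls; at least duplicate.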
# [3] = test system: Enterococcus faecium; test: Antimicrobial activity against vancomycin-resistant Enterococcus faecium FN-1 by microdilution susceptibility test; assay type: functional; in short: as §1
# [4] = test system: Mus musculus; test: Acute toxicity in mouse at 100 mg/kg, ip upto 14 days; assay type: organism-based; parameters: dose 100 mg/kg, route intraperitoneal; conditions: in vivo, 336 h
# In short: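 Male mice (15–30 g), water only for 12 h beforehand; compound in 0.5% CMC given ip at doses up to 100 mg kg-1, n = 5/group; toxic symptoms observed up to 14 days.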
Structure (SMILES),Activity [1],MIC [2] [µg/mL],MIC [3] [µg/mL],also measured
COc1ccc(NS(=O)(=O)c2ccc(NS(C)(=O)=O)cc2)cc1,inactive,–,–,–
COc1ccc(NS(=O)(=O)c2ccc(N)cc2)cc1,inactive,–,–,–
Cc1ccc(NS(=O)(=O)c2cc(Cl)cc(Cl)c2)cc1,–,> 250,62.5,–
O=S(=O)(Nc1cc(Cl)nc(Cl)c1)c1cc(Cl)cc(Cl)c1,–,15.6,7.8,–
Nc1ccc(NS(=O)(=O)c2cc(Cl)cc(Cl)c2)cc1,–,> 250,> 250,–
O=[N+]([O-])c1ccc(NS(=O)(=O)c2cc(C(F)(F)F)cc(C(F)(F)F)c2)cc1,–,7.8,7.8,–
O=S(=O)(Nc1ccc(F)c(F)c1)c1cc(C(F)(F)F)cc(C(F)(F)F)c1,–,3.9,7.8,–
Cc1cccc(NS(=O)(=O)c2ccc(N)cc2)c1,inactive,–,–,–
O=S(=O)(Nc1cc(Cl)c(O)c(Cl)c1)c1cc(Cl)cc(Cl)c1,–,31.3,31.3,–
Cc1cccc(NS(=O)(=O)c2ccc(NS(C)(=O)=O)cc2)c1,inactive,–,–,–
O=[N+]([O-])c1ccc(S(=O)(=O)Nc2ccc(C(F)(F)F)cc2)cc1,inactive,–,–,–
CS(=O)(=O)Nc1ccc(S(=O)(=O)Nc2ccccc2)cc1,inactive,–,–,–
O=[N+]([O-])c1ccc(S(=O)(=O)Nc2ccccc2)cc1,inactive,–,–,–
O=S(=O)(Nc1cc(F)cc(F)c1)c1cc(C(F)(F)F)cc(C(F)(F)F)c1,–,2,7.8,Activity [4]: Non-toxic
O=S(=O)(Nc1ccc(C(F)(F)F)cc1)c1cc(C(F)(F)F)cc(C(F)(F)F)c1,–,7.8,3.9,–
CN(c1cc(Cl)cc(Cl)c1)S(=O)(=O)c1cc(C(F)(F)F)cc(C(F)(F)F)c1,–,> 250,> 250,–
CN(c1cc(C(F)(F)F)cc(C(F)(F)F)c1)S(=O)(=O)c1cc(Cl)cc(Cl)c1,–,> 250,> 250,–
Cc1cc(C)cc(NS(=O)(=O)c2ccc([N+](=O)[O-])cc2)c1,inactive,–,–,–
Cc1ccccc1NS(=O)(=O)c1ccc(C(=O)O)cc1,inactive,–,–,–
O=C(O)c1ccc(S(=O)(=O)Nc2ccc(I)cc2)cc1,inactive,–,–,–
O=S(=O)(Nc1cc(F)cc(F)c1)c1cc(Cl)cc(Cl)c1,–,31.3,7.8,–
Cl.O=[N+]([O-])c1ccc(S(=O)(=O)Nc2cc(C(F)(F)F)cc(C(F)(F)F)c2)cc1,–,–,–,inhibition zone (IZ) [1]: >20 mm
CS(=O)(=O)Nc1ccc(S(=O)(=O)Nc2ccc(C(F)(F)F)cc2)cc1,inactive,–,–,–
O=S(=O)(Nc1ccc(Cl)cc1)c1cc(Cl)cc(Cl)c1,–,> 250,125,–
O=S(=O)(Nc1cc(Cl)cc(Cl)c1)c1cc(C(F)(F)F)cc(C(F)(F)F)c1,–,0.5,1,Activity [4]: Non-toxic
Cc1ccc(NS(=O)(=O)c2cc(C(F)(F)F)cc(C(F)(F)F)c2)cc1,–,> 250,> 250,–

Structure (SMILES),Activity [1],MIC [2] [µg/mL],MIC [3] [µg/mL],also measured
Nc1ccc(S(=O)(=O)Nc2ccc(C(F)(F)F)cc2)cc1,inactive,–,–,–
Cc1cc(C)cc(NS(=O)(=O)c2ccc(NS(C)(=O)=O)cc2)c1,inactive,–,–,–
CS(=O)(=O)Nc1ccc(S(=O)(=O)Nc2ccc(Cl)cc2)cc1,–,–,–,inhibition zone (IZ) [1]: 0 mm
Cc1cc(C)cc(NS(=O)(=O)c2ccc(N)cc2)c1,inactive,–,–,–
COc1ccc(S(=O)(=O)Nc2cc(C(F)(F)F)cc(C(F)(F)F)c2)cc1,–,62.5,62.5,inhibition zone (IZ) [1]: 1 mm
CS(=O)(=O)Nc1ccc(S(=O)(=O)Nc2cc(C(F)(F)F)cc(C(F)(F)F)c2)cc1,–,–,–,inhibition zone (IZ) [1]: 0 mm
Nc1ccc(S(=O)(=O)Nc2ccc(Cl)cc2)cc1,inactive,–,–,–
O=S(=O)(Nc1cccc(F)c1F)c1cc(C(F)(F)F)cc(C(F)(F)F)c1,–,15.6,62.5,–
Nc1ccc(S(=O)(=O)Nc2ccccc2)cc1,inactive,–,–,–
O=S(=O)(Nc1cc(C(F)(F)F)cc(C(F)(F)F)c1)c1cc(Cl)cc(Cl)c1,–,0.5,1,–
COc1ccc(NS(=O)(=O)c2cc(C(F)(F)F)cc(C(F)(F)F)c2)cc1,–,> 250,125,–
O=S(=O)(Nc1cc(C(F)(F)F)cc(C(F)(F)F)c1)c1cccc(Cl)c1,–,31.3,15.6,–
O=S(=O)(Nc1cc(Cl)c(O)c(Cl)c1)c1cc(C(F)(F)F)cc(C(F)(F)F)c1,–,125,62.5,–
O=[N+]([O-])c1ccc(S(=O)(=O)Nc2cc(Cl)cc(Cl)c2)cc1,–,> 250,62.5,–
Cc1ccc(S(=O)(=O)Nc2cc(C(F)(F)F)cc(C(F)(F)F)c2)cc1,inactive,62.5,62.5,–
O=S(=O)(Nc1cc(F)ccc1F)c1cc(C(F)(F)F)cc(C(F)(F)F)c1,–,15.6,62.5,–
O=S(=O)(Nc1ccc(Cl)cc1)c1cc(C(F)(F)F)cc(C(F)(F)F)c1,–,31.3,62.5,–
Cc1ccc(NS(=O)(=O)c2ccc([N+](=O)[O-])cc2)cc1,inactive,–,–,–
Cl.Nc1ccc(S(=O)(=O)Nc2cc(C(F)(F)F)cc(C(F)(F)F)c2)cc1,–,–,–,inhibition zone (IZ) [1]: 1 mm
Cc1ccc(NS(=O)(=O)c2ccc(NS(C)(=O)=O)cc2)cc1,inactive,–,–,–
O=S(=O)(Nc1cc(C(F)(F)F)cc(C(F)(F)F)c1)c1ccc(C(F)(F)F)cc1,–,15.6,7.8,inhibition zone (IZ) [1]: >20 mm
COc1ccc(NS(=O)(=O)c2cc(Cl)cc(Cl)c2)cc1,–,125,125,–
Cc1cc(C)cc(NS(=O)(=O)c2ccc(C(=O)O)cc2)c1,inactive,–,–,–
O=S(=O)(Nc1ccc(C(F)(F)F)cc1)c1cc(Cl)cc(Cl)c1,–,31.3,31.3,–
Nc1ccc(S(=O)(=O)Nc2ccc(I)cc2)cc1,inactive,–,–,–
O=S(=O)(Nc1ccc(F)cc1F)c1cc(C(F)(F)F)cc(C(F)(F)F)c1,–,> 250,> 250,–

Structure (SMILES),Activity [1],MIC [2] [µg/mL],MIC [3] [µg/mL],also measured
Cc1ccc(NS(=O)(=O)c2ccc(N)cc2)cc1,inactive,–,–,–
COc1ccc(NS(=O)(=O)c2ccc(C(=O)O)cc2)cc1,inactive,–,–,–
Cc1ccc(NS(=O)(=O)c2ccc(C(=O)O)cc2)cc1,inactive,–,–,–
O=[N+]([O-])c1ccc(S(=O)(=O)Nc2cc(C(F)(F)F)cc(C(F)(F)F)c2)cc1,–,31.3,3.9,inhibition zone (IZ) [1]: >20 mm
O=S(=O)(Nc1cc(Cl)cc(Cl)c1)c1ccc(C(F)(F)F)cc1,–,15.6,7.8,–
Cc1ccc(S(=O)(=O)Nc2cc(Cl)cc(Cl)c2)cc1,–,125,62.5,–
O=S(=O)(Nc1ccc(C(F)(F)F)cn1)c1cc(Cl)cc(Cl)c1,–,> 250,> 250,–
O=S(=O)(Nc1cccc(C(F)(F)F)c1)c1cc(Cl)cc(Cl)c1,–,125,62.5,–
Cc1ccccc1NS(=O)(=O)c1ccc(N)cc1,inactive,–,–,–
O=S(=O)(Nc1c(F)cccc1F)c1cc(C(F)(F)F)cc(C(F)(F)F)c1,–,> 250,> 250,–
Cc1ccccc1NS(=O)(=O)c1ccc(NS(C)(=O)=O)cc1,inactive,–,–,–
O=S(=O)(Nc1c(Cl)cccc1Cl)c1cc(C(F)(F)F)cc(C(F)(F)F)c1,–,> 250,> 250,–
Nc1ccc(S(=O)(=O)Nc2cc(Cl)cc(Cl)c2)cc1,–,250,31.3,–
O=[N+]([O-])c1ccc(NS(=O)(=O)c2cc(Cl)cc(Cl)c2)cc1,–,7.8,15.6,–
O=S(=O)(Nc1cc(Cl)nc(Cl)c1)c1cc(C(F)(F)F)cc(C(F)(F)F)c1,–,15.6,7.8,–
O=S(=O)(Nc1cc(Cl)cc(Cl)c1)c1ccc(Cl)cc1,–,31.3,62.5,–
O=S(=O)(Nc1cc(C(F)(F)F)cc(C(F)(F)F)c1)c1ccc(Cl)cc1,–,7.8,7.8,inhibition zone (IZ) [1]: 15 mm
O=S(=O)(Nc1cc(C(F)(F)F)cc(C(F)(F)F)c1)c1ccc(F)cc1,–,15.6,62.5,–
COc1ccc(NS(=O)(=O)c2ccc([N+](=O)[O-])cc2)cc1,inactive,–,–,–
Nc1ccc(NS(=O)(=O)c2cc(C(F)(F)F)cc(C(F)(F)F)c2)cc1,–,> 250,> 250,–
O=S(=O)(Nc1ccc(Cl)cc1Cl)c1cc(C(F)(F)F)cc(C(F)(F)F)c1,–,> 250,> 250,–
Nc1ccc(S(=O)(=O)Nc2cc(C(F)(F)F)cc(C(F)(F)F)c2)cc1,–,125,62.5,inhibition zone (IZ) [1]: 1 mm
COc1ccc(S(=O)(=O)Nc2cc(Cl)cc(Cl)c2)cc1,–,250,125,–
Cc1cccc(NS(=O)(=O)c2ccc([N+](=O)[O-])cc2)c1,–,–,–,inhibition zone (IZ) [1]: 1 mm
CN[C@H](CC(C)C)C(=O)N[C@H]1C(=O)N[C@@H](CC(N)=O)C(=O)N[C@H]2C(=O)N[C@H]3C(=O)N[C@H](C(=O)N[C@H](C(=O)O)c4cc(O)cc(O)c4-c4cc3ccc4O)[C@H](O)c3ccc(c(Cl)c3)Oc3cc2cc(c3O[C@@H]2O[C@H](CO)[C@@H](O)[C@H](O)[C@H]2O[C@H]2C[C@](C)(N)[C@H](O)[C@H](C)O2)Oc2ccc(cc2Cl)[C@H]1O [VANCOMYCIN],–,–,125,–
